Data taken from ChEMBL document CHEMBL1127808, “Structure-distribution relationships for metal-labeled myocardial imaging agents: comparison of a series of cationic gallium (III) complexes with hexadentate bis(salicylaldimine) ligands” (J Med Chem, 1994).

Tests used:
Assay type in all cases: functional
Rattus norvegicus [1] = assay: Retention of tracer Gallium in blood of rats after intravenous administration and Gallium-67 Bis(salicylaldimine) after 120 min
Summary of the method: (§1)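 Male Sprague-Dawley rats under ether anesthesia received a femoral vein bolus of no-carrier-added 67Ga complex (1–3 μCi, 0.1–0.2 mL; 5% ethanol in 0.16 M NaCl with 5–10% propylene glycol, filtered 0.2 μm). Injected dose was found by weighing the syringe. Rats were decapitated at 1 or 120 min. Organs were blotted, weighed and gamma counted against an injectate standard, giving percent injected dose per organ. Blood was taken as 7% of body mass. Mean ± SD, n = 3–4.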

Rattus norvegicus [2] = assay: Retention of tracer Gallium in blood of rats after intravenous administration and Gallium-67 Bis(salicylaldimine) after 1 min; summary of the method: as §1
Rattus norvegicus [3] = assay: Retention of tracer Gallium in heart of rats after intravenous administration and Gallium-67 Bis(salicylaldimine) after 120 min; summary of the method: as §1
Rattus norvegicus [4] = assay: Retention of tracer Gallium in heart of rats after intravenous administration and Gallium-67 Bis(salicylaldimine) after 1 min; summary of the method: as §1
Rattus norvegicus [5] = assay: Retention of tracer Gallium in kidney of rats after intravenous administration and Gallium-67 Bis(salicylaldimine) after 1 min; summary of the method: as §1
Rattus norvegicus [6] = assay: Retention of tracer Gallium in liver of rats after intravenous administration and Gallium-67 Bis(salicylaldimine) after 1 min; summary of the method: as §1
Rattus norvegicus [7] = assay: Retention of tracer Gallium in lung of rats after intravenous administration and Gallium-67 Bis(salicylaldimine) after 120 min; summary of the method: as §1
Rattus norvegicus [8] = assay: Retention of tracer Gallium in liver of rats after intravenous administration and Gallium-67 Bis(salicylaldimine) after 120 min; summary of the method: as §1
Rattus norvegicus [9] = assay: Retention of tracer Gallium in lung of rats after intravenous administration and Gallium-67 Bis(salicylaldimine) after 1 min; summary of the method: as §1
[10] = Ratio of retention of tracer Gallium in Heart to blood was determined after intravenous administration to rats after 120 min
Summary of the method: (§2)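 Heart-to-liver and heart-to-blood ratios were calculated from percent injected dose per gram of tissue. No-carrier-added 67Ga complex (1–3 μCi, 0.1–0.2 mL) in 5% ethanol/saline with 5–10% propylene glycol, radiochemical purity >98%, was given as a femoral vein bolus to male Sprague-Dawley rats under ether anesthesia. Rats were decapitated at 1, 15 or 120 min and tissues gamma counted. Mean ± SD, n = 3–4.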

[11] = Ratio of retention of tracer Gallium in Heart to Liver was determined after intravenous administration to rats after 120 min; summary of the method: as §2
[12] = Ratio of retention of tracer Gallium in Heart to Liver was determined after intravenous administration to rats after 15 min; summary of the method: as §2
[13] = Ratio of retention of tracer Gallium in Heart to Liver was determined after intravenous administration to rats after 1 min; summary of the method: as §2
[14] = Ratio of retention of tracer Gallium in Heart to blood was determined after intravenous administration to rats after 15 min; summary of the method: as §2
[15] = Ratio of retention of tracer Gallium in Heart to blood was determined after intravenous administration to rats after 1 min; summary of the method: as §2
Rattus norvegicus [16] = assay: Retention of tracer Gallium in kidney of rats after intravenous administration and Gallium-67 Bis(salicylaldimine) after 120 min; summary of the method: as §1
Rattus norvegicus [17] = assay: Retention of tracer Gallium in kidney of rats after intravenous administration and Gallium-67 Bis(salicylaldimine) after 120 min was determined; summary of the method: as §1
Rattus norvegicus [18] = assay: Retention of tracer Gallium in kidney of rats after intravenous administration and Gallium-67 Bis(salicylaldimine) after 1 min was determined; summary of the method: as §1

| Compound | Injected dose (Rattus norvegicus [1]) [%] | Injected dose (Rattus norvegicus [2]) [%] | Injected dose (Rattus norvegicus [3]) [%] | Injected dose (Rattus norvegicus [4]) [%] | Injected dose (Rattus norvegicus [5]) [%] | Injected dose (Rattus norvegicus [6]) [%] | Injected dose (Rattus norvegicus [7]) [%] | Injected dose (Rattus norvegicus [8]) [%] | Injected dose (Rattus norvegicus [9]) [%] | Ratio [10] | Ratio [11] | Ratio [12] | Ratio [13] | Ratio [14] | Ratio [15] | Injected dose (Rattus norvegicus [16]) [%] | Injected dose (Rattus norvegicus [17]) [%] | Injected dose (Rattus norvegicus [18]) [%] |
| --- | --- | --- | --- | --- | --- | --- | --- | --- | --- | --- | --- | --- | --- | --- | --- | --- | --- | --- |
| Oc1ccccc1/C=N/CCCNCCNCCC/N=C/c1ccccc1O | 0.64 | 4.21 | 0.41 | 0.45 | 9.84 | 26.7 | 0.28 | 5.3 | 1 | 12.2 | 0.9 | 0.51 | 0.2 | 8.3 | 2.15 | 1.4 | – | – |
| CC(C)c1ccc(O)c(/C=N/CCCNCCNCCC/N=C/c2cc(C(C)C)ccc2O)c1 | 1.21 | 23.4 | 0.55 | 0.67 | 6.02 | 49.2 | 0.36 | 8.5 | 1.06 | 8.6 | 0.75 | – | 0.16 | – | 0.54 | 3.95 | – | – |
| CCOc1cc(C)c(/C=N/CCCNCCNCCC/N=C/c2c(C)cc(OCC)cc2O)c(O)c1 | 0.42 | 7.73 | 0.87 | 0.91 | 5.24 | 29.5 | 0.49 | 3 | 0.8 | 40.5 | 2.7 | 0.73 | 0.29 | 20.9 | 2.2 | 2.42 | – | – |
| COc1cc(O)c(/C=N\CC(C)(C)CNCCNCC(C)(C)C/N=C/c2c(O)cc(OC)cc2OC)c(OC)c1 | 0.45 | 18.8 | 1.01 | 1.03 | 8.33 | 50.6 | 0.64 | 3.9 | 1.63 | 44.5 | 3.24 | 0.32 | 0.23 | 9.6 | 1.1 | 5.4 | – | – |
| COc1ccc(O)c(/C=N/CCCNCCNCCC/N=C/c2cc(OC)ccc2O)c1 | 1.11 | 7.55 | 0.23 | 0.34 | 7.64 | 26.5 | 0.18 | 6.8 | 0.79 | 4.3 | 0.42 | 0.19 | 0.15 | 2.6 | 0.89 | 1.19 | – | – |
| CCN(CC)c1ccc(/C=N\CC(C)(C)CNCCNCC(C)(C)C/N=C/c2ccc(N(CC)CC)cc2O)c(O)c1 | 1.06 | 30.6 | 0.4 | 0.66 | 4.25 | 47 | 1.31 | 11.1 | 5.3 | 8.1 | 0.5 | 0.13 | 0.17 | 1.9 | 0.45 | 5.17 | – | – |
| COc1cc(O)c(/C=N/CCCNCCNCCC/N=C/c2c(O)cc(OC)cc2OC)c(OC)c1 | 0.33 | 8.49 | 0.86 | 1.04 | 5.26 | 43 | 0.52 | 3.1 | 0.92 | 45.6 | 4.1 | 0.56 | 0.32 | 18.1 | 2.3 | 2.17 | – | – |
| CCN(CC)c1ccc(/C=N/CCCNCCNCCC/N=C/c2ccc(N(CC)CC)cc2O)c(O)c1 | 1.27 | 11.1 | 0.65 | 0.69 | 6.33 | 38.1 | 0.67 | 9.7 | 1.26 | 9.2 | 0.86 | 0.28 | 0.24 | 4.5 | 1.22 | 4.67 | – | – |
| COc1ccc(/C=N/CCCNCCNCCC/N=C/c2ccc(OC)cc2O)c(O)c1 | 0.42 | 4.44 | 0.65 | 0.67 | 8.42 | 25.2 | 0.38 | 5.1 | 1.05 | 30.6 | 1.6 | 0.62 | 0.32 | 17.6 | 2.99 | 1.69 | – | – |
| COc1cc(O)c(/C=N/CCCNCCNCCC/N=C/c2cc(C)c(OC)cc2O)cc1C | 0.61 | 7.79 | 0.89 | 0.88 | – | 39.5 | 0.42 | 5.3 | 0.79 | 30 | 1.92 | – | 0.14 | – | 2.1 | – | 2.74 | 5.14 |
| COc1cc(C)c(/C=N/CCCNCCNCCC/N=C/c2c(C)cc(OC)cc2O)c(O)c1 | 0.43 | 5.94 | 1.03 | 1.08 | 5.39 | 28.8 | 0.55 | 3.4 | 0.88 | 45.1 | 3.6 | – | 0.45 | – | 3.4 | 1.94 | – | – |
